{"data": "Published values gathered from unrelated publications", "FLT3": "Receptor-type tyrosine-protein kinase FLT3 (FLT3, Homo sapiens, UniProt P36888)", "FLT3 K663Q": "Receptor-type tyrosine-protein kinase FLT3 (FLT3, Homo sapiens, UniProt P36888, K663Q)", "FLT3 autoinhibited": "Receptor-type tyrosine-protein kinase FLT3, autoinhibited (FLT3, Homo sapiens, UniProt P36888)", "FLT3 D835Y": "Receptor-type tyrosine-protein kinase FLT3 (FLT3, Homo sapiens, UniProt P36888, D835Y)", "FLT3 R834Q": "Receptor-type tyrosine-protein kinase FLT3 (FLT3, Homo sapiens, UniProt P36888, R834Q)", "FLT3 F691L/ITD": "Receptor-type tyrosine-protein kinase FLT3 (FLT3, Homo sapiens, UniProt P36888, F691L/ITD)", "FLT3 D835V/ITD": "Receptor-type tyrosine-protein kinase FLT3 (FLT3, Homo sapiens, UniProt P36888, D835V/ITD)", "FLT3 N841I": "Receptor-type tyrosine-protein kinase FLT3 (FLT3, Homo sapiens, UniProt P36888, N841I)", "FLT3 D835H": "Receptor-type tyrosine-protein kinase FLT3 (FLT3, Homo sapiens, UniProt P36888, D835H)", "FLT3 D835V": "Receptor-type tyrosine-protein kinase FLT3 (FLT3, Homo sapiens, UniProt P36888, D835V)", "note": "Protocols differ between the studies behind these lines."}
{"SMILES": "O=C(c1ccc(Nc2ncc(Cl)c(-c3ccc(Cl)s3)n2)cc1)N1CCC(N2CCCC2)CC1", "target": "FLT3", "test": "binding, competition with immobilised ligand", "conditions": "1 µM", "remaining binding [%]": 10}
{"SMILES": "CC(=O)N1CCC(c2ccc(C(=O)NC(=N)N)cc2C(F)(F)F)CC1", "target": "FLT3 K663Q", "test": "cell-free assay, competition with immobilised ligand", "conditions": "1 µM", "remaining binding [%]": 100}
{"SMILES": "CN(C)c1ncc(F)c(-c2cnn3ncccc23)n1", "target": "FLT3 autoinhibited", "test": "binding", "conditions": "1 µM", "remaining binding [%]": 72}
{"SMILES": "CCN1CCN(Cc2ccc(C(=O)Nc3ccc(C)c(Oc4ccc5c(c4)CC(=O)N5)c3)cc2C(F)(F)F)CC1", "target": "FLT3 K663Q", "test": "binding, competition with immobilised ligand", "conditions": "1 µM", "remaining binding [%]": 45}
{"SMILES": "CN1CCN(c2ccc(Nc3nccc(-c4ccccc4)n3)cc2C(F)(F)F)CC1", "target": "FLT3 D835Y", "test": "binding", "conditions": "10 µM", "remaining binding [%]": 1.3}
{"SMILES": "Cc1noc([C@H]2C[C@@H](c3ccc(C(F)(F)F)cc3)CN(C(=O)N3CCS(=O)(=O)C3)C2)n1", "target": "FLT3 R834Q", "test": "cell-free assay, competition with immobilised ligand", "conditions": "1 µM", "remaining binding [%]": 91}
{"SMILES": "CN(C)c1nccc(-c2cnc3ncccn23)n1", "target": "FLT3 autoinhibited", "test": "binding", "conditions": "1 µM", "remaining binding [%]": 72}
{"SMILES": "COc1ncc2cc3ccccc3nc2c1C#N", "target": "FLT3 R834Q", "test": "cell-free assay, competition with immobilised ligand", "conditions": "5 µM", "remaining binding [%]": 92}
{"SMILES": "COc1ccc2cc(OCC3(C(=O)O)CN(C(=O)c4ccc(F)cc4)C3)ccc2c1", "target": "FLT3 R834Q", "test": "cell-free assay, competition with immobilised ligand", "conditions": "1 µM", "remaining binding [%]": 100}
{"SMILES": "Cc1cnc(Nc2ccc(C(=O)N3CCC(N4CCCC4)CC3)cc2)nc1-c1cc2ccccc2s1", "target": "FLT3 F691L/ITD", "test": "binding, competition with immobilised ligand", "conditions": "1 µM", "remaining binding [%]": 18}
{"SMILES": "O=C(NC1CCC1)c1ccc2nc(-c3cccc(NS(=O)(=O)NCCN4CCCCC4)c3)cn2c1", "target": "FLT3 D835V/ITD", "test": "cell-free assay, competition with immobilised ligand", "conditions": "10 µM", "remaining binding [%]": 37}
{"SMILES": "CCC(=N\\O)/C(C)=C/c1ccc(F)cc1", "target": "FLT3 autoinhibited", "test": "cell-free assay, competition with immobilised ligand", "conditions": "1 µM", "remaining binding [%]": 86}
{"SMILES": "COc1ccnn2ncc(-c3ccnc(N(C)C)n3)c12", "target": "FLT3 K663Q", "test": "binding", "conditions": "1 µM", "remaining binding [%]": 100}
{"SMILES": "O=C(NCCCN1CCOCC1)c1ccc(Nc2ncc(Cl)c(-c3ccc(Cl)s3)n2)cc1", "target": "FLT3 autoinhibited", "test": "binding, competition with immobilised ligand", "conditions": "1 µM", "remaining binding [%]": 5.5}
{"SMILES": "CNC(=O)[C@@H]1CC[C@@H](n2c(-c3ccc4cnccc4c3)nc3ccc(C(=O)NCc4cccc(C(N)=O)c4)cc32)C1", "target": "FLT3 N841I", "test": "binding, competition with immobilised ligand", "conditions": "1 µM", "remaining binding [%]": 100}
{"SMILES": "C[C@@H](c1ccc(-n2cnc3c(N)ncnc32)cc1)N1CCc2nn(C)c(Cc3ccccc3)c2C1=O", "target": "FLT3 K663Q", "test": "binding, competition with immobilised ligand", "conditions": "0.1 µM", "remaining binding [%]": 77}
{"SMILES": "CC1CCCN1c1nccc(-c2cnn3ncccc23)n1 (stereo not shown)", "target": "FLT3", "test": "binding", "conditions": "1 µM", "remaining binding [%]": 100}
{"SMILES": "CN1CCN(c2ccc(Nc3nccc(-c4cccc([N+](=O)[O-])c4)n3)cc2C(F)(F)F)CC1", "target": "FLT3 D835H", "test": "binding", "conditions": "10 µM", "remaining binding [%]": 1.1}
{"SMILES": "CN(C)c1ncnc(-c2ccc3nc(Nc4cc(CN5CCN(C(=O)CC(F)(F)F)CC5)ccn4)[nH]c3c2)c1Cl", "target": "FLT3 D835H", "test": "cell-free assay, competition with immobilised ligand", "conditions": "1 µM", "remaining binding [%]": 42}
{"SMILES": "O=C(c1ccc(Nc2ncc(Cl)c(-c3cc4ccccc4s3)n2)cc1)N1CCC(N2CCCC2)CC1", "target": "FLT3 F691L/ITD", "test": "binding, competition with immobilised ligand", "conditions": "1 µM", "remaining binding [%]": 2.7}
{"SMILES": "C[C@@H]1CCN(c2nccc(-c3cnn4ncccc34)n2)C1", "target": "FLT3", "test": "binding", "conditions": "1 µM", "remaining binding [%]": 100}
{"SMILES": "COc1cnc(Nc2cccc(S(N)(=O)=O)c2)nc1N1CCN(c2ccccc2)C(=O)C1", "target": "FLT3 K663Q", "test": "binding, competition with immobilised ligand", "conditions": "1 µM", "remaining binding [%]": 87}
{"SMILES": "c1cncc(-c2cccc(Nc3nccc(NC4CCCCC4)n3)c2)c1", "target": "FLT3 R834Q", "test": "binding, competition with immobilised ligand", "conditions": "10 µM", "remaining binding [%]": 5.5}
{"SMILES": "N[C@H]1CCN(c2nccc(-c3cnn4ncccc34)n2)C1", "target": "FLT3 K663Q", "test": "binding", "conditions": "1 µM", "remaining binding [%]": 100}
{"SMILES": "C=CC(=O)N1CCC(C(=O)NCC(=O)N2CCN(c3nc(-c4cnc(N)nc4C(F)F)nc(N4CCOCC4)n3)CC2)CC1", "target": "FLT3 D835V", "test": "binding, competition with immobilised ligand", "conditions": "1 µM", "remaining binding [%]": 61}
{"SMILES": "O=C(NCCCN1CCOCC1)c1ccc(Nc2nccc(-c3cc4ccccc4s3)n2)cc1", "target": "FLT3 D835V/ITD", "test": "binding, competition with immobilised ligand", "conditions": "1 µM", "remaining binding [%]": 12}
{"SMILES": "Nc1ncc2c(n1)-c1c([nH]c3ccc(C#CC4CC4)cc13)CCCC2", "target": "FLT3 R834Q", "test": "binding, competition with immobilised ligand", "conditions": "1 µM", "remaining binding [%]": 79}
{"SMILES": "C[C@@H]1CN(c2ccc3ncc(-c4ccc5[nH]nc(C6CC6)c5c4)n3n2)C[C@H](C)O1", "target": "FLT3", "test": "binding, competition with immobilised ligand", "conditions": "50 nM", "remaining binding [%]": 31}
{"SMILES": "F[C@@H]1CCN(c2nccc(-c3cnn4ncccc34)n2)C1", "target": "FLT3 D835V", "test": "binding", "conditions": "1 µM", "remaining binding [%]": 84}
{"SMILES": "CN(C)C(=O)Cn1cc(-c2nc(C3(c4ccc(-c5cnc(N)nc5)cc4)CC3)no2)cn1", "target": "FLT3 D835V/ITD", "test": "cell-free assay, competition with immobilised ligand", "conditions": "1 µM", "remaining binding [%]": 89}
{"SMILES": "CN(c1nccc(-c2cnn3ncccc23)n1)C1CC1", "target": "FLT3 D835Y", "test": "binding", "conditions": "1 µM", "remaining binding [%]": 85}
{"SMILES": "O=C(c1ccc(Nc2nccc(-c3cc4ccccc4s3)n2)cc1)N1CCC(N2CCCC2)CC1", "target": "FLT3 D835Y", "test": "binding, competition with immobilised ligand", "conditions": "1 µM", "remaining binding [%]": 28}
{"SMILES": "FC(F)(F)c1ccc2c(c1)nc(-c1cccnc1)n2C1CC1", "target": "FLT3", "test": "cell-free assay, competition with immobilised ligand", "conditions": "1 µM", "remaining binding [%]": 93}
{"SMILES": "O=C(NCC1CCOCC1)c1n[nH]cc1NC(=O)c1c(F)cccc1F", "target": "FLT3 N841I", "test": "binding, competition with immobilised ligand", "conditions": "1 µM", "remaining binding [%]": 100}
{"SMILES": "COc1cnc(Nc2cccc(S(N)(=O)=O)c2)nc1N1CCN(c2ccccc2)CC1", "target": "FLT3", "test": "binding, competition with immobilised ligand", "conditions": "1 µM", "remaining binding [%]": 36}
{"SMILES": "O=C(Nc1c[nH]nc1C(=O)NC1CCNCC1)c1cc(F)cc(F)c1", "target": "FLT3 D835Y", "test": "binding, competition with immobilised ligand", "conditions": "1 µM", "remaining binding [%]": 89}
{"SMILES": "NS(=O)(=O)c1cc(NC(=O)C2(c3ccccc3Cl)CC2)ccc1Oc1cccc(Cl)c1", "target": "FLT3 D835Y", "test": "cell-free assay, competition with immobilised ligand", "conditions": "1 µM", "remaining binding [%]": 100}
